Paper PMC11604526 (Cell Reports Medicine, 2024)
Square brackets hold non-standard residues; d marks the D form. Ends that are not written are not given here. Dmt = Cc1cc(O)cc(C)c1C[C@H](N)C(=O)O; Cha = N[C@@H](CC1CCCCC1)C(=O)O

What was measured:
[1] = tested on: GAT-1 and Synt1A; assay: GAT-1 and Synt1A total levels and membrane fractions in cultured neurons; type: cell-based, mouse; conditions: GSNO 50 μM for 6 h; n = 5
Procedure, shortened: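 Primary cortical neurons from E16 mice were grown on poly-L-ornithine in Neurobasal with 2% B27. For membrane fractions, cells were permeabilized in extraction buffer 1 and spun at 1000 ×g for 5 min; the pellet was resuspended in buffer 2B to extract integral membrane proteins. β-Actin was checked to confirm fraction purity. Western blots used anti-GAT-1 and anti-syntaxin1A (both 1:4000) and anti-Na+-K+-ATPase (1:1000).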

[2] = tested on: GAT-1; assay: 3H-GABA uptake in HEK293 cells overexpressing GAT-1; type: cell-based; conditions: 100 nM; compared with Tat-Synt1A251-265mut (100 nM); n = 5
Procedure, shortened: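 HEK293 cells were kept in MEM with 10% FBS and transduced with lentiviral GAT-1-EGFP. These GAT-1-overexpressing cells were incubated with peptide (100 nM), or with the mutant control peptide at the same concentration, before 3H-GABA uptake was measured.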

[3] = tested on: midline-crossing BDA+ fibers, C7 spinal cord; assay: BDA tract tracing, axonal sprouting; type: in vivo, mouse; conditions: treatment days 5-11 after stroke; BDA day 34, staining day 48; n = 6
Procedure, shortened: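 Contralateral cortex injected at two sites with 10% biotinylated dextran amine on day 34 after stroke. Fourteen days later, mice were transcardially perfused with ice-cold saline, then 4% PFA. Transverse cervical spinal cord and coronal brain sections were cut at 40 μm. BDA+ axons were labelled with streptavidin-Cy3 (1:500). Analysis was blinded.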

[4] = tested on: SNARE complex (Synt1A, SNAP-25, VAMP-2); assay: SNARE complex and monomer levels in synaptosomes; type: in vivo, mouse; conditions: 0.2 pmol/d days 5-7 after stroke, day 8
Procedure, shortened: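 Peri-infarct tissue was homogenised at 4°C in 320 mM sucrose, 1 mM NaHCO3, 1 mM MgCl2 and 0.5 mM CaCl2. The homogenate was spun at 500 ×g for 2 min, and the supernatant at 10,100 ×g for 10 min. The pellet was resuspended in 0.32 M sucrose, layered on 0.8 M sucrose and spun at 9100 ×g for 15 min. The 0.8 M fraction was pelleted at 12,000 ×g for 15 min and taken up in SDS lysis buffer.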

[5] = tested on: extracellular GABA ([GABA]o); assay: Extracellular GABA in peri-infarct cortex; type: in vivo, mouse; conditions: microinjection 0.2 pmol/d days 5-7 after stroke; day 8 after stroke; microdialysis; n = 6
Procedure, shortened: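 A CMA7 microdialysis probe was placed in peri-infarct cortex (AP 0, ML −0.65, DV −1.5 mm from bregma). It was perfused at 1 μL/min with bicarbonate-buffered saline containing 10 mM glucose. Dialysate was collected in 20-min fractions over 2 h, and the second fraction was analysed. GABA was measured by ELISA (activator, 37°C for 15 min in the dark, stop solution, A450).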

[6] = tested on: Synt1A-VAMP-2 complex; assay: Co-IP of Synt1A-VAMP-2 complex in peri-infarct cortex; type: in vivo, mouse; conditions: microinjection 0.2 pmol/d days 5-7 after stroke; day 8; n = 5
Procedure, shortened: (§1)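 Photothrombotic stroke was induced with rose bengal. Peptide was infused into the peri-infarct cortex through a 33-gauge injector in a guide cannula implanted in the infarct core (AP 0, ML −1.5, DV −1.0 mm from bregma). Dissected tissue was lysed 30 min in ice-cold RIPA and spun at 12,000 ×g for 15 min at 4°C. Lysates were precleared 1 h at 4°C with protein G magnetic beads before co-IP.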

[7] = tested on: peri-infarct cortex; assay: In vivo LFP and spike recording in peri-infarct cortex; parameters: species or system mouse; conditions: infused days 5-11 after stroke; recorded day 12
Procedure, shortened: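 Spike-firing time histograms were built by counting spikes in sequential 1 s bins. Movement-related change was expressed as ((firing events during movement − firing events during stillness)/firing events during stillness) × 100.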

[8] = tested on: GAT-1; assay: GAT-1 level and membrane fraction; type: cell-based; conditions: 100 nM; compared with Tat-Synt1A251-265mut; n = 5
Procedure, shortened: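 HEK293 cells lentivirally expressing GAT-1-EGFP were exposed to peptide at 100 nM. Cells were permeabilised in Extraction Buffer 1 and spun at 1000 ×g for 5 min to split cytosol from membranes. Integral membrane proteins were extracted from the pellet in Extraction Buffer 2B and taken straight to western blot. β-Actin, a cytosolic marker, served to check membrane-fraction purity.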

[9] = tested on: layer 5 peri-infarct pyramidal neurons; assay: Whole-cell recordings in acute brain slices from treated mice; type: in vivo, mouse
[10] = tested on: Synt1A-SNAP-25 complex; assay: Co-IP of Synt1A-SNAP-25 complex in peri-infarct cortex; type: in vivo, mouse; conditions: microinjection 0.2 pmol/d days 5-7 after stroke; day 8; n = 5
Procedure, shortened: as §1

[11] = tested on: mice with photothrombotic stroke; assay: Motor function; type: in vivo, mouse
Procedure, shortened: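 Photothrombotic stroke was induced with rose bengal, holding body temperature at 37 ± 0.5°C. For grid walking, each mouse walked freely for 5 min on a wire grid 50 cm high. For the cylinder task, mice explored a clear cylinder (15 cm tall, 10 cm diameter) for 5 min, and only rears with both forelimbs clearly visible were timed. Tests ran 7 days before stroke and at set days after stroke.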

[12] = target: GAT-1-Synt1A interaction (Mus musculus, UniProt P31648); assay: Synt1A-GAT-1 uncoupling activities of ZLQ series of compounds; conditions: Figures S4A/S4B; n = 3
[13] = 0.2 pmol/d days 5-7 after stroke, recorded day 8
[14] = compared with Tat-Synt1A251-265mut-treated mice
[15] = compared with sham and Tat-Synt1A251-265mut-treated mice with stroke

Compound: N[C@@H](CCC(=O)N[C@@H](CSN=O)C(=O)NCC(=O)O)C(=O)O [GSNO]
- membrane contents of GAT-1 and Synt1A in cultured neurons [1]: significantly increased membrane contents of GAT-1 and Synt1A
- total levels of GAT-1 and Synt1A in cultured neurons [1]: had no effects on the total levels of GAT-1 and Synt1A

Compound: Tat-TKKAVKYQSKARRKK [Tat-Synt1A251-265]
- 3H-GABA uptake, HEK293 cells overexpressing GAT-1 [2]: did not affect
- number of BDA+ fibers crossing the midline into the denervated spinal cord at the C7 level [3]: significantly increased the number of BDA^+ fibers crossing the midline
- Synt1A, SNAP-25, or VAMP-2 monomer (synaptosomes) [4]: did not affect
- stroke-induced decreases in SNARE complexes (synaptosomes) ([4]; n = 5-6): reversed stroke-induced decreases in SNARE complexes
- stroke-induced increase in [GABA]o in the peri-infarct cortex [5]: reversed stroke-induced increase in [GABA]o
- stroke-induced decrease in Synt1A-VAMP-2 complex [6]: reversed stroke-induced decreases
- LFP power in delta (1-3 Hz) and theta (4-12 Hz) oscillations [7]: significantly enhanced
- effects on cortical oscillations in GAT-1 CKO mice [7]: disappeared in GAT-1 CKO mice
- movement-related spike firing rates, WT mice [7]: reversed stroke-induced decrease in spike firing rates
- expression of GAT-1, HEK293 cells overexpressing GAT-1 [8]: did not affect
- membrane distribution of GAT-1, HEK293 cells overexpressing GAT-1 [8]: did not affect
- mEPSCs, sham-operated mice ([9]; 0.2 pmol/d): had no effect on sham-operated mice
- mIPSCs, sham-operated mice ([9]; 0.2 pmol/d): had no effect on sham-operated mice
- tonic GABA currents (Itonic), sham-operated mice ([9]; 0.2 pmol/d days 5-7, recorded day 8): had no effect on sham-operated mice
- effect of stroke on Itonic, GAT-1 CKO mice with stroke [9, 13]: rather than that in GAT-1 CKO mice with stroke
- effect of stroke on Itonic, WT mice with stroke [9, 13]: reversed the effect of stroke on Itonic
- mEPSC frequency, mice with stroke ([9]; 0.2 pmol/d, day 8 after stroke): reversed stroke-induced decrease in mEPSC frequency
- mIPSC frequency, mice with stroke ([9]; 0.2 pmol/d, day 8 after stroke): reversed the stroke-induced decrease in mIPSC frequency
- sEPSC amplitude, mice with stroke [9, 14]: but not amplitude
- sEPSC frequency, mice with stroke [9, 14]: significantly increased sEPSC frequency
- sIPSC amplitude, mice with stroke [9, 15]: but not amplitude
- sIPSC frequency, mice with stroke [9, 15]: significantly increased sIPSC frequency
- sEPSCs, sham-operated mice ([9]; mouse, in vivo): had no effect on sEPSCs
- sIPSCs, sham-operated mice ([9]; mouse, in vivo): had no effect on sIPSCs of sham-operated mice
- stroke-induced decrease in Synt1A-SNAP-25 complex [10]: reversed stroke-induced decreases
- motor functions of sham-operated mice ([11]; peptide microinjection, sham-operated mice): had no effect on motor functions of sham-operated mice

Compound: [dR][Dmt][Cha][dK][dR]-NH2 (N-terminus assumed; SMILES Cc1cc(O)cc(C)c1C[C@H](NC(=O)[C@H](N)CCCNC(=N)N)C(=O)N[C@@H](CC1CCCCC1)C(=O)N[C@H](CCCCN)C(=O)N[C@H](CCCNC(=N)N)C(N)=O) [ZLQ-3]
- GAT-1-Synt1A uncoupling activity among the ZLQ series [12]: most potent GAT-1-Synt1A uncoupling activity
- impairment of motor functions, intranasal 5 mg/kg ([11]; 5 mg/kg intranasally days 5-11 after stroke, test day 12): attenuated the impairment of motor functions
